Data published in ChEMBL document CHEMBL4052590, “Anti-Osteoporotic Activity of Harpagoside by Upregulation of the BMP2 and Wnt Signaling Pathways in Osteoblasts and Suppression of Differentiation in Osteoclasts” (J Nat Prod, 2017).
Active and inactive are the calls of the source. No cut-off for these calls is given here.

Assays:
[1] = Cytotoxicity against mouse MC3T3-E1 cells assessed as cell viability up to 4 uM after 72 hrs by MTT assay; format: cell-based; conditions: read-out: Activity
Outline: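 MC3T3-E1 cells (1 × 10^4 cells/mL) exposed to a range of concentrations for 72 h at 37 °C, 5% CO2. MTT added (500 μg/mL final) for 4 h, formazan dissolved in DMSO, A570 read. Viability given as % of solvent control; IC50 by nonlinear regression of % survival versus concentration.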

MC3T3-E1 [2] = experiment: Upregulation of OPG protein expression in mouse MC3T3-E1 cells up to 4 uM after 48 hrs in presence of ascorbic acid and beta-glycerophosphate by Western blot analysis; format: functional, cell-based
MC3T3-E1 [3] = experiment: Decrease in RANKL mRNA expression in mouse MC3T3-E1 cells at up to 4 uM after 48 hrs in presence of ascorbic acid and beta-glycerophosphate by real-time PCR analysis; format: functional, cell-based
MC3T3-E1 [4] = experiment: Downregulation of RANKL protein expression in mouse MC3T3-E1 cells up to 4 uM after 48 hrs in presence of ascorbic acid and beta-glycerophosphate by Western blot analysis; format: functional, cell-based
Outline: (§1)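 MC3T3-E1 cells given 400 μM ascorbic acid plus 5 mM β-glycerophosphate, exposed to test compound or not for 48 h. Lysed in boiling SDS sample buffer, protein measured by BCA. 40−50 μg of lysate run on 8% or 10% SDS-PAGE and transferred to PVDF. Blocked in 5% milk, probed with primary antibodies for 3 h at room temperature or overnight at 4 °C, detected by ECL.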

MC3T3-E1 [5] = experiment: Increase in ALP mRNA expression in 2 days differentiated mouse MC3T3-E1 cells up to 4 uM after 48 hrs in presence of ascorbic acid and beta-glycerophosphate by real-time PCR analysis; format: functional, cell-based
Outline: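 MC3T3-E1 cells stimulated with 400 μM ascorbic acid and 5 mM β-glycerophosphate, with or without compound, 48 h. TRIzol RNA, real-time RT-PCR: 40 cycles of 95 °C 20 s, 56 °C 20 s, 72 °C 30 s. Ct of each transcript […] β-actin Ct, expressed relative to control samples.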

Mus musculus [6] = species: Mus musculus; experiment: Activation of Wnt signaling pathway in mouse MC3T3-E1 cells assessed as increase in BMP2 mRNA expression after 48 hrs in presence of ascorbic acid and beta-glycerophosphate by real-time PCR analysis; format: cell-based
MC3T3-E1 [7] = experiment: Downregulation of DKK1 protein expression in mouse MC3T3-E1 cells up to 4 uM after 48 hrs in presence of ascorbic acid and beta-glycerophosphate by Western blot analysis; format: functional, cell-based; outline: as §1
Mus musculus [8] = species: Mus musculus; experiment: Activation of Wnt signaling pathway in mouse MC3T3-E1 cells assessed as upregulation of cyclin D1 protein expression after 48 hrs in presence of ascorbic acid and beta-glycerophosphate by Western blot analysis; format: cell-based
Outline: (§2)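 MC3T3-E1 cells with 400 μM ascorbic acid and 5 mM β-glycerophosphate, with or without compound, for 48 h. Whole-cell lysates (40−50 μg, BCA) separated by SDS-PAGE, blotted to PVDF. c-Myc and cyclin D1 probed with primary antibodies, then secondary antibody for 90 min, read by chemiluminescence.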

Mus musculus [9] = species: Mus musculus; experiment: Activation of Wnt signaling pathway in mouse MC3T3-E1 cells assessed as upregulation of C-Myc protein expression after 48 hrs in presence of ascorbic acid and beta-glycerophosphate by Western blot analysis; format: cell-based; outline: as §2
Osteoclast = experiment: Inhibition of RANKL/M-CSF-induced osteoclast differentiation in mouse bone marrow-derived osteoclasts assessed as downregulation of NFATc1 protein expression up to 4 uM after 48 hrs by Western blot analysis; format: functional, cell-based
Outline: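 Mouse bone marrow cells were taken from 4-week-old mice and primed 24 h in 30 ng/mL M-CSF. They were then given 100 ng/mL RANKL plus 30 ng/mL M-CSF, with or without compound, for 48 h. Lysates were made in boiling SDS buffer and quantified by BCA. 40–50 μg was run on SDS-PAGE and immunoblotted on PVDF with β-actin reference and ECL read-out.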

Mus musculus [10] = experiment: Anti-osteoporotic activity in po dosed OVX-induced bone loss ICR mouse model assessed as decrease in trabecular bone destruction in femur administered for 12 weeks by microcomputed tomography; format: functional, organism-based
Mus musculus [11] = experiment: Anti-osteoporotic activity in ovariectomized ICR mouse assessed as increase in trabecular thickness in femur at 2 to 10 mg/kg, po after 12 weeks by microcomputed tomography; format: functional, organism-based
Mus musculus [12] = experiment: Anti-osteoporotic activity in ovariectomized ICR mouse assessed as suppression of changes in structure model index levels in femur at 2 to 10 mg/kg, po after 12 weeks by microcomputed tomography; format: functional, organism-based
Mus musculus [13] = experiment: Effect on calcium level in serum of OVX-induced bone loss ICR mouse model at 5 mg/kg, po for 12 weeks by ELISA (reference value: 9.3 +/- 0.3 mg/dl); format: functional
Mus musculus [14] = experiment: Effect on […] level in serum of OVX-induced bone loss ICR mouse model at 2 mg/kg, po for 12 weeks by ELISA (reference value: 8.2 +/- 0.4 mg/dl); format: functional
Mus musculus [15] = experiment: Effect on […] level in serum of OVX-induced bone loss ICR mouse model at 5 mg/kg, po for 12 weeks by ELISA (reference value: 8.2 +/- 0.4 mg/dl); format: functional
Mus musculus [16] = experiment: Effect on […] level in serum of OVX-induced bone loss ICR mouse model at 10 mg/kg, po for 12 weeks by ELISA (reference value: 8.2 +/- 0.4 mg/dl); format: functional
Mus musculus [17] = experiment: Effect on alkaline phosphatase activity in serum of OVX-induced bone loss ICR mouse model at 5 mg/kg, po for 12 weeks using p-NPP as substrate (reference value: 84.9 +/- 4.2 U/L); format: functional
Mus musculus [18] = experiment: Effect on alkaline phosphatase activity in serum of OVX-induced bone loss ICR mouse model at 10 mg/kg, po for 12 weeks using p-NPP as substrate (reference value: 84.9 +/- 4.2 U/L); format: functional
Mus musculus [19] = experiment: Effect on TRAP activity in serum of OVX-induced bone loss ICR mouse model at 2 mg/kg, po for 12 weeks (reference value: 19.8 +/- 1.0 U/L); format: functional
Mus musculus [20] = experiment: Effect on TRAP activity in serum of OVX-induced bone loss ICR mouse model at 5 mg/kg, po for 12 weeks (reference value: 19.8 +/- 1.0 U/L); format: functional
Mus musculus [21] = experiment: Effect on TRAP activity in serum of OVX-induced bone loss ICR mouse model at 10 mg/kg, po for 12 weeks (reference value: 19.8 +/- 1.0 U/L); format: functional
Mus musculus [22] = experiment: Effect on osteocalcin level in serum of OVX-induced bone loss ICR mouse model at 2 mg/kg, po for 12 weeks by ELISA (reference value: 176.9 +/- 4.7 ng/ml); format: functional
MC3T3-E1 [23] = experiment: Upregulation of OPN protein expression in 2 days differentiated mouse MC3T3-E1 cells up to 4 uM after 48 hrs in presence of ascorbic acid and beta-glycerophosphate by Western blot analysis; format: functional, cell-based
MC3T3-E1 [24] = experiment: Induction of OCN mRNA expression in mouse MC3T3-E1 cells up to 4 uM after 48 hrs in presence of ascorbic acid and beta-glycerophosphate by real-time PCR analysis

## C[C@]1(OC(=O)/C=C/c2ccccc2)C[C@@H](O)[C@]2(O)C=CO[C@@H](O[C@@H]3O[C@H](CO)[C@@H](O)[C@H](O)[C@H]3O)[C@@H]21 [HARPAGOSIDE]
[1]
  viability at 72 h: > 90%
MC3T3-E1 [2]
  Activity: Active
MC3T3-E1 [3]
  Activity: Active
MC3T3-E1 [4]
  Activity: Active
MC3T3-E1 [5]
  Activity: Dose-dependent effect
Mus musculus [6]
  Activity: Dose-dependent effect
MC3T3-E1 [7]
  Activity: Active
Mus musculus [8]
  Activity: Dose-dependent effect
Mus musculus [9]
  Activity: Dose-dependent effect
Osteoclast
  inhibition: Active
Mus musculus [10]
  Activity: Dose-dependent effect
Mus musculus [11]
  Activity: Active
Mus musculus [12]
  Activity: Active
Mus musculus [13]
  Activity: 9.6 mg/dL
Mus musculus [14]
  Activity: 7.9 mg/dL
Mus musculus [15]
  Activity: 8 mg/dL
Mus musculus [16]
  Activity: 8.2 mg/dL
Mus musculus [17]
  Activity: 82.6 U/L
Mus musculus [18]
  Activity: 78.8 U/L
Mus musculus [19]
  Activity: 10.4 U/L
Mus musculus [20]
  Activity: 8.9 U/L
Mus musculus [21]
  Activity: 7.7 U/L
Mus musculus [22]
  Activity: 170 ng/mL
MC3T3-E1 [23]
  Activity: Dose-dependent effect
MC3T3-E1 [24]
  Activity: Active
